# Measurements gathered from unrelated publications.
# Lines come from different studies, so protocols differ.
Structure (SMILES),host,medium,route,dose,notes,clearance
COc1ccc2cc(CCC[18F])ccc2c1,male BALB/c mouse,plasma,intravenous,,,0.25 mL/min
Cc1c(Br)cc(NC(=O)C(c2ccccc2)S(=O)(=O)O)cc1Br (centres unmarked),CD-1 mouse,blood,intravenous,2 mg/kg,,34.9 mL/min/kg
CC[C@H](C)[C@@H]1NC(=O)[C@@](C)(NC(=O)[C@H](CCCNC(=N)N)NC(=O)[C@H](CC(C)C)NC(=O)[C@@H](NC(=O)[C@H](CCC(N)=O)NC(=O)[C@H](CC(C)C)NC(C)=O)[C@@H](C)O)CCCC=CCCC[C@@](C)(C(=O)N[C@@H](CC(C)C)C(=O)N[C@@H](Cc2ccc3ccccc3c2)C(N)=O)NC(=O)[C@H](CCCNC(=N)N)NC(=O)[C@H](CCC(N)=O)NC1=O,male BALB/c mouse,plasma,intravenous,5 mg/kg,,0.662 mL/min/kg
CC(F)(F)CN1Cc2cc(C(F)(F)F)ncc2C2=CN=C(NCc3c(F)ccc4c3CCO4)N3C=NC(C1=O)C23 (centres unmarked),male CD-1 mouse,plasma,intravenous,2 mg/kg,,0.39 mL/min/kg
CC(C)(C)c1ccc(O)c(CN(Cc2cc(C(C)(C)C)ccc2O)C2CCC(NC(N)=O)CC2)c1 (centres unmarked),male C57BL/6 mouse,plasma,intraperitoneal,10 mg/kg,single dose,17 mL/min/kg
Cc1ccc2cncc(N3CCc4c(cc(Cn5ccnc5)cc4-c4cn(C)nc4C(F)(F)F)C3=O)c2c1,male CD-1 mouse,plasma,intravenous,3 mg/kg,,16 mL/min/kg
Nc1ncc(-c2ccncc2)nc1Nc1ccc2[nH]ccc2c1,male C57BL/6 mouse,plasma,intravenous,5 mg/kg,,112 mL/min/kg
CNC(=O)c1cc(OC)cc2c(N3CCc4c(cc(Cn5ccnc5)cc4-c4cn(C)nc4C(F)(F)F)C3=O)ccnc12,male CD-1 mouse,plasma,intravenous,3 mg/kg,,15 mL/min/kg
COc1nc(-c2cc(C)c(N[C@@H](C)c3c(F)cc(F)cc3F)nn2)ccc1-n1cnc(C)c1,male CD-1 mouse,plasma,intravenous,1 mg/kg,single dose,6.33 mL/min/kg
CCO[C@H]1CCN(Cc2c(OC)cc(C)c3[nH]ccc23)[C@H](c2ccc(C(=O)O)cc2)C1,C57BL/6 mouse,plasma,intravenous,1 mg/kg,,16 mL/min/kg
CNCCN(C)c1cc(C#N)cc(CCc2cc(C)cc(N)n2)c1,male BALB/c mouse,plasma,intravenous,2 mg/kg,,184 mL/min/kg
CC(C)N1Cc2cc(C(F)(F)F)ncc2C2=CN=C(NCc3c(F)ccc4c3CCO4)N3C=NC(C1=O)C23 (centres unmarked),male CD-1 mouse,plasma,intravenous,2 mg/kg,,1.71 mL/min/kg
CN(C)c1ccc(-c2cc(=O)c3ccc(O)c(O)c3o2)cc1,mouse,plasma,intravenous,1 mg/kg,,168 mL/min/kg
Cc1c(Br)cc(NC(=O)CS(=O)(=O)O)cc1Br,CD-1 mouse,blood,intravenous,2 mg/kg,,21.8 mL/min/kg
O=C(Nc1ccc(Cl)c(Cl)c1)c1ccc(N2CCNCC2)c([N+](=O)[O-])c1,male mouse,plasma,oral,10 mg/kg,,53.5 mL/min/kg
COc1cc(C(=O)N2CCC(N3CCN(C)CC3)CC2)ccc1Nc1ncc2c(n1)N(C)c1ccccc1C(=O)N2C,mouse,plasma,intravenous,1 mg/kg,,5.6 mL/min/kg
Cc1noc(C)c1-c1ccc2nc(-c3cnn(CC(C)(C)O)c3)nc(N3CCOC[C@@H]3c3ccccc3)c2c1,CD-1 mouse,plasma,intravenous,2 mg/kg,,7.3 mL/min/kg
COc1ccc2nccc(N3CCc4c(cc(Cn5ccnc5)cc4-c4cn(C)nc4C(F)(F)F)C3=O)c2c1,male CD-1 mouse,plasma,intravenous,3 mg/kg,,27 mL/min/kg
NCC1CCN(c2nc(-c3ccncc3)nc3sc4c(c23)CCCC4)CC1,female CD-1 mouse,plasma,intravenous,10 mg/kg,,38 mL/min/kg
NC(=S)NN=Cc1ncccc1N,female C57BL/6 mouse,plasma,intravenous,20 mg/kg,,13.8 mL/min/kg
